Data from ChEMBL document CHEMBL4689842, “EUbOPEN Chemogenomics Library wave 1” (2021).

Tests used:
Assay type in all cases: toxicity, cell-based
U2OS [1] = assay: Multiplex assay against U2OS; conditions: human
Outline: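 Live cells were stained at seeding with Hoechst33342, BioTracker Green Microtubule Cytoskeleton Dye, MitoTracker Red and Annexin V Alexa Fluor 680. Following compound addition, they were imaged on a CQ1 microscope at 37°C and 5% CO2 and gated by CellPathfinder machine learning into Hoechst high-intensity objects or normal cells, with normal cells split into healthy, pyknosed or fragmented nuclei and pyknosed cells into mitotic or apoptotic. Tubulin, mitochondrial-mass and membrane-permeability phenotypes are per cents of healthy-nucleus cells.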

HEK-293T = assay: Incucyte cell viability with HEK293T; conditions: human, 10 µM, compound concentration 10 uM; also: filed as whole numbers so only -1 and 0 and 1 occur
Fibroblast = assay: Incucyte cell viability with human fibroblast; conditions: 10 µM, compound concentration 10 uM; also: filed as whole numbers so only -1 and 0 and 1 occur
U2OS [2] = assay: Incucyte cell viability with U2OS; conditions: human, 10 µM, compound concentration 10 uM; also: filed as whole numbers so only -1 and 0 and 1 occur
[3] = 12 h, 1 µM, compound concentration 1 uM, replicate 1
[4] = 12 h, 1 µM, compound concentration 1 uM, replicate 2
[5] = 12 h, 10 µM, compound concentration 10 uM, replicate 1
[6] = 12 h, 10 µM, compound concentration 10 uM, replicate 2
[7] = 24 h, 1 µM, compound concentration 1 uM, replicate 1
[8] = 24 h, 1 µM, compound concentration 1 uM, replicate 2
[9] = 24 h, 10 µM, compound concentration 10 uM, replicate 1
[10] = 24 h, 10 µM, compound concentration 10 uM, replicate 2
[11] = 48 h, 1 µM, compound concentration 1 uM, replicate 1
[12] = 48 h, 1 µM, compound concentration 1 uM, replicate 2
[13] = 48 h, 10 µM, compound concentration 10 uM, replicate 1
[14] = 48 h, 10 µM, compound concentration 10 uM, replicate 2
[15] = 0 h, replicate number 1, timepoint 0 hours
[16] = 6 h, replicate number 1, timepoint 6 hours
[17] = 6 h, replicate number 2, timepoint 6 hours
[18] = 12 h, replicate number 1, timepoint 12 hours
[19] = 18 h, replicate number 1, timepoint 18 hours
[20] = 24 h, replicate number 1, timepoint 24 hours

Nc1nc2c(c(N3CCNCC3)n1)CCC1=C2[C@@H]2CCCC[C@@H]2O1
Population Apoptotic (%) (U2OS [1]; [3]): 34% | Population Fragmented Nuclei (%) (U2OS [1]; [3]): 14% | Population Healthy Nuclei (%) (U2OS [1]; [3]): 66% | Population Hoechst High Intensity Objects (%) (U2OS [1]; [3]): 7% | Population Membrane Permeable-Phenotype (%) (U2OS [1]; [3]): 4% | Population Mitochondria Different-Phenotype (%) (U2OS [1]; [3]): 9% | Population Mitotic Cells (%) (U2OS [1]; [3]): 65% | Population Normal (%) (U2OS [1]; [3]): 92% | Population Tubulin-Different-Phenotype (%) (U2OS [1]; [3]): 7% | Total Cell Count (U2OS [1]; [3]): 167 | Population Apoptotic (%) (U2OS [1]; [4]): 0% | Population Fragmented Nuclei (%) (U2OS [1]; [4]): 20% | Population Healthy Nuclei (%) (U2OS [1]; [4]): 61% | Population Hoechst High Intensity Objects (%) (U2OS [1]; [4]): 15% | Population Membrane Permeable-Phenotype (%) (U2OS [1]; [4]): 8% | Population Mitochondria Different-Phenotype (%) (U2OS [1]; [4]): 27% | Population Mitotic Cells (%) (U2OS [1]; [4]): 100% | Population Normal (%) (U2OS [1]; [4]): 84% | Population Pyknosed Nuclei (%) (U2OS [1]; [4]): 18% | Population Tubulin-Different-Phenotype (%) (U2OS [1]; [4]): 21% | Total Cell Count (U2OS [1]; [4]): 71 | Population Apoptotic (%) (U2OS [1]; [5]): 26% | Population Fragmented Nuclei (%) (U2OS [1]; [5]): 13% | Population Healthy Nuclei (%) (U2OS [1]; [5]): 62% | Population Hoechst High Intensity Objects (%) (U2OS [1]; [5]): 9% | Population Membrane Permeable-Phenotype (%) (U2OS [1]; [5]): 11% | Population Mitochondria Different-Phenotype (%) (U2OS [1]; [5]): 88% | Population Mitotic Cells (%) (U2OS [1]; [5]): 73% | Population Normal (%) (U2OS [1]; [5]): 90% | Population Pyknosed Nuclei (%) (U2OS [1]; [5]): 24% | Population Tubulin-Different-Phenotype (%) (U2OS [1]; [5]): 93% | Total Cell Count (U2OS [1]; [5]): 135 | Population Apoptotic (%) (U2OS [1]; [6]): 27% | Population Fragmented Nuclei (%) (U2OS [1]; [6]): 9% | Population Healthy Nuclei (%) (U2OS [1]; [6]): 68% | Population Hoechst High Intensity Objects (%) (U2OS [1]; [6]): 3% | Population Membrane Permeable-Phenotype (%) (U2OS [1]; [6]): 25% | Population Mitochondria Different-Phenotype (%) (U2OS [1]; [6]): 87% | Population Mitotic Cells (%) (U2OS [1]; [6]): 72% | Population Normal (%) (U2OS [1]; [6]): 96% | Population Pyknosed Nuclei (%) (U2OS [1]; [6]): 21% | Population Tubulin-Different-Phenotype (%) (U2OS [1]; [6]): 92% | Total Cell Count (U2OS [1]; [6]): 106 | Population Apoptotic (%) (U2OS [1]; [7]): 39% | Population Fragmented Nuclei (%) (U2OS [1]; [7]): 15% | Population Healthy Nuclei (%) (U2OS [1]; [7]): 65% | Population Hoechst High Intensity Objects (%) (U2OS [1]; [7]): 4% | Population Membrane Permeable-Phenotype (%) (U2OS [1]; [7]): 7% | Population Mitochondria Different-Phenotype (%) (U2OS [1]; [7]): 4% | Population Mitotic Cells (%) (U2OS [1]; [7]): 60% | Population Normal (%) (U2OS [1]; [7]): 95% | Population Pyknosed Nuclei (%) (U2OS [1]; [7]): 19% | Population Tubulin-Different-Phenotype (%) (U2OS [1]; [7]): 3% | Total Cell Count (U2OS [1]; [7]): 203 | Population Apoptotic (%) (U2OS [1]; [8]): 20% | Population Fragmented Nuclei (%) (U2OS [1]; [8]): 22% | Population Healthy Nuclei (%) (U2OS [1]; [8]): 57% | Population Hoechst High Intensity Objects (%) (U2OS [1]; [8]): 8% | Population Membrane Permeable-Phenotype (%) (U2OS [1]; [8]): 6% | Population Mitochondria Different-Phenotype (%) (U2OS [1]; [8]): 20% | Population Mitotic Cells (%) (U2OS [1]; [8]): 80% | Population Normal (%) (U2OS [1]; [8]): 91% | Population Pyknosed Nuclei (%) (U2OS [1]; [8]): 20% | Population Tubulin-Different-Phenotype (%) (U2OS [1]; [8]): 16% | Total Cell Count (U2OS [1]; [8]): 82 | Population Apoptotic (%) (U2OS [1]; [9]): 40% | Population Fragmented Nuclei (%) (U2OS [1]; [9]): 11% | Population Healthy Nuclei (%) (U2OS [1]; [9]): 45% | Population Hoechst High Intensity Objects (%) (U2OS [1]; [9]): 14% | Population Membrane Permeable-Phenotype (%) (U2OS [1]; [9]): 16% | Population Mitochondria Different-Phenotype (%) (U2OS [1]; [9]): 85% | Population Mitotic Cells (%) (U2OS [1]; [9]): 59% | Population Normal (%) (U2OS [1]; [9]): 85% | Population Pyknosed Nuclei (%) (U2OS [1]; [9]): 43% | Population Tubulin-Different-Phenotype (%) (U2OS [1]; [9]): 75% | Total Cell Count (U2OS [1]; [9]): 140 | Population Apoptotic (%) (U2OS [1]; [10]): 33% | Population Fragmented Nuclei (%) (U2OS [1]; [10]): 8% | Population Healthy Nuclei (%) (U2OS [1]; [10]): 46% | Population Hoechst High Intensity Objects (%) (U2OS [1]; [10]): 2% | Population Membrane Permeable-Phenotype (%) (U2OS [1]; [10]): 22% | Population Mitochondria Different-Phenotype (%) (U2OS [1]; [10]): 79% | Population Mitotic Cells (%) (U2OS [1]; [10]): 66% | Population Normal (%) (U2OS [1]; [10]): 97% | Population Pyknosed Nuclei (%) (U2OS [1]; [10]): 45% | Population Tubulin-Different-Phenotype (%) (U2OS [1]; [10]): 69% | Total Cell Count (U2OS [1]; [10]): 109 | Population Apoptotic (%) (U2OS [1]; [11]): 31% | Population Fragmented Nuclei (%) (U2OS [1]; [11]): 8% | Population Healthy Nuclei (%) (U2OS [1]; [11]): 78% | Population Hoechst High Intensity Objects (%) (U2OS [1]; [11]): 5% | Population Membrane Permeable-Phenotype (%) (U2OS [1]; [11]): 3% | Population Mitochondria Different-Phenotype (%) (U2OS [1]; [11]): 5% | Population Mitotic Cells (%) (U2OS [1]; [11]): 68% | Population Normal (%) (U2OS [1]; [11]): 94% | Population Pyknosed Nuclei (%) (U2OS [1]; [11]): 13% | Population Tubulin-Different-Phenotype (%) (U2OS [1]; [11]): 5% | Total Cell Count (U2OS [1]; [11]): 299 | Population Apoptotic (%) (U2OS [1]; [12]): 40% | Population Fragmented Nuclei (%) (U2OS [1]; [12]): 19% | Population Healthy Nuclei (%) (U2OS [1]; [12]): 65% | Population Hoechst High Intensity Objects (%) (U2OS [1]; [12]): 9% | Population Membrane Permeable-Phenotype (%) (U2OS [1]; [12]): 4% | Population Mitochondria Different-Phenotype (%) (U2OS [1]; [12]): 17% | Population Mitotic Cells (%) (U2OS [1]; [12]): 60% | Population Normal (%) (U2OS [1]; [12]): 90% | Population Pyknosed Nuclei (%) (U2OS [1]; [12]): 14% | Population Tubulin-Different-Phenotype (%) (U2OS [1]; [12]): 13% | Total Cell Count (U2OS [1]; [12]): 113 | Population Apoptotic (%) (U2OS [1]; [13]): 62% | Population Fragmented Nuclei (%) (U2OS [1]; [13]): 19% | Population Healthy Nuclei (%) (U2OS [1]; [13]): 32% | Population Hoechst High Intensity Objects (%) (U2OS [1]; [13]): 18% | Population Membrane Permeable-Phenotype (%) (U2OS [1]; [13]): 8% | Population Mitochondria Different-Phenotype (%) (U2OS [1]; [13]): 76% | Population Mitotic Cells (%) (U2OS [1]; [13]): 37% | Population Normal (%) (U2OS [1]; [13]): 81% | Population Pyknosed Nuclei (%) (U2OS [1]; [13]): 48% | Population Tubulin-Different-Phenotype (%) (U2OS [1]; [13]): 63% | Total Cell Count (U2OS [1]; [13]): 175 | Population Apoptotic (%) (U2OS [1]; [14]): 48% | Population Fragmented Nuclei (%) (U2OS [1]; [14]): 9% | Population Healthy Nuclei (%) (U2OS [1]; [14]): 40% | Population Hoechst High Intensity Objects (%) (U2OS [1]; [14]): 12% | Population Membrane Permeable-Phenotype (%) (U2OS [1]; [14]): 21% | Population Mitochondria Different-Phenotype (%) (U2OS [1]; [14]): 78% | Population Mitotic Cells (%) (U2OS [1]; [14]): 51% | Population Normal (%) (U2OS [1]; [14]): 87% | Population Pyknosed Nuclei (%) (U2OS [1]; [14]): 50% | Population Tubulin-Different-Phenotype (%) (U2OS [1]; [14]): 53% | Total Cell Count (U2OS [1]; [14]): 133 | Growth Rate (HEK-293T; [15]): 0 | Growth Rate (HEK-293T; [16]): 1 | Growth Rate (HEK-293T; [17]): 0 | Growth Rate (HEK-293T; [18]): 1 | Growth Rate (HEK-293T; 12 h, replicate number 2, timepoint 12 hours): 0 | Growth Rate (HEK-293T; [19]): 0 | Growth Rate (HEK-293T; [20]): 0 | Growth Rate (Fibroblast; [15]): 0 | Growth Rate (Fibroblast; [16]): 1 | Growth Rate (Fibroblast; [17]): 0 | Growth Rate (Fibroblast; [18]): 0 | Growth Rate (Fibroblast; [19]): 0 | Growth Rate (Fibroblast; [20]): 0 | Growth Rate (U2OS [2]; 0 h, replicate number 2, timepoint 0 hours): 0 | Growth Rate (U2OS [2]; [17]): 1 | Growth Rate (U2OS [2]; [18]): 1 | Growth Rate (U2OS [2]; [19]): 1 | Growth Rate (U2OS [2]; [20]): 1
